The values that follow come from ChEMBL document CHEMBL1124867, “Synthesis and antiviral activity of monofluoro and difluoro analogues of pyrimidine deoxyribonucleosides against human immunodeficiency virus (HIV-1)” (J Med Chem, 1990).

Test [1] deals with C8166. The test is described as follows: Antiviral activity against HIV-1 (RF strain) in C8166 cells. In kind it is functional, cell-based. The conditions noted are these: Homo sapiens. Put shortly: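 HIV-1 RF strain in C8166 cells, 3-day incubation with compound at various concentrations (highest tested 100 μM). Virus in culture medium quantified by p24 antigen-capture ELISA (primary antiserum against p24, horseradish peroxidase detection), colour read spectrophotometrically and plotted against concentration; IC50 = concentration reducing virus levels by 50%.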

Test [2] relates to C8166. The test is described as follows: Concentration of compound that inhibits incorporation of radiolabeled amino acids by 50 %. The settings on record: Homo sapiens, read-out: CD50 (the source's name). In kind it is functional. Put shortly:
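C8166 cells (2 × 10⁵) exposed to compound at various concentrations for 3 days, washed, then given ¹⁴C protein hydrolysate for a further 24 h. Cells harvested and washed, ¹⁴C incorporation counted by scintillation, radioactivity plotted against concentration; CD50 = concentration inhibiting label incorporation by 50%.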

Broadly, the IC50 is the point on the concentration scale where inhibition reaches its midpoint. Regarding `Nc1ccn(C2OC(CO)CC2F)c(=O)n1` (configuration not stated), the IC50 in test [1] was > 100 µM.
With `Nc1ccn([C@H]2CC[C@@H](CO)O2)c(=O)n1` [ZALCITABINE], the CC50 in test [2] came out at 1000 µM. The compound further showed an IC50 in test [1] of 0.125 µM.
Turning to `O=c1ccn(C2OC(CO)C(F)C2F)c(=O)[nH]1` (configuration not stated), the IC50 in test [1] is > 100 µM.
Still for that read-out and setting: the result for `O=c1ccn(C2OC(CO)CC2F)c(=O)[nH]1` (configuration not stated) reads > 100 µM; that for `Nc1nc(=O)n(C2OC(CO)CC2F)cc1F` (configuration not stated), > 100 µM.
For the compound `Nc1ccn([C@@H]2O[C@H](CO)C[C@@H]2F)c(=O)n1`, the CC50 in test [2] came out at 500 µM. In test [1], this compound came in with an IC50 of 0.7 µM.
The corresponding values for `Cc1cn([C@@H]2O[C@H](CO)C=C2F)c(=O)[nH]c1=O` are > 1000 µM and 100 µM.
As for `Cc1cn([C@H]2C[C@H](N=[N+]=[N-])[C@@H](CO)O2)c(=O)[nH]c1=O` [ZIDOVUDINE], the CC50 in test [2] was > 1000 µM. The compound also registered an IC50 in test [1] of 0.0085 µM.
For `O=c1ccn(C2OC(CO)C=C2F)c(=O)[nH]1` (configuration not stated), the IC50 in test [1] is > 100 µM.
Regarding `Nc1ccn(C2OC(CO)C(F)C2F)c(=O)n1` (configuration not stated), the CC50 in test [2] was > 100 µM. Also, 10 µM corresponded to half-maximal inhibition in test [1] (IC50).
Take `Nc1ccn([C@@H]2O[C@H](CO)C=C2F)c(=O)n1`: the CC50 in test [2] turned out to be 30 µM. The IC50 in test [1] came to 10 µM.
